The source made the active and inactive calls. The calls are words filed in the database; no cut-off is given here.
Tests used:
[1] = biological target: T1, C3a anaphylatoxin chemotactic receptor (Homo sapiens) (UniProt Q16581); test: Potency index, ratio of SB290157 IC50 to test compound IC50 for antagonist activity at C3a receptor in human LAD2 cells assessed as inhibition of C3a-induced beta-hexosaminidase release; type: cell-based
T1 sequence (whole entry): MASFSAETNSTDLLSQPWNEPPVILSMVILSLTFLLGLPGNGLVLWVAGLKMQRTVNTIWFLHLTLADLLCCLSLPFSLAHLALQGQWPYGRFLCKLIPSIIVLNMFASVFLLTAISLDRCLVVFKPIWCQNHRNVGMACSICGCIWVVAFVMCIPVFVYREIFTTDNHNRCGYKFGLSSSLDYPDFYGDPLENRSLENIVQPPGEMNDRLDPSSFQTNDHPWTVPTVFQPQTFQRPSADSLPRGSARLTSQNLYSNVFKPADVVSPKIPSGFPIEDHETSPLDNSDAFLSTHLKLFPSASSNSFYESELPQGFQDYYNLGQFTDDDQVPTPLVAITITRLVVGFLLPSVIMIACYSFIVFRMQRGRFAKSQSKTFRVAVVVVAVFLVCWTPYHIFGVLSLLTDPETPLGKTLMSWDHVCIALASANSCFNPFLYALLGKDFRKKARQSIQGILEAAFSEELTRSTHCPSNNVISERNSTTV

Rattus norvegicus = test: Antiinflammatory activity in Wistar rat model of BR103-induced paw edema assessed as reduction in hind paw swelling at 10 mg/kg, po administered via gavage pretreated for 4 hrs followed by BR103 challenge and measured after 30 mins by digital caliper method relative to control; type: functional, organism-based
In short: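 Male Wistar rats given 10 mg/kg p.o. in olive oil at 0.5, 1, 2 or 4 h before i.pl. BR103 (350 μg in 100 μL 5% DMSO). Control rats received olive oil. Paw thickness and width measured by digital calipers at 0 and 0.5 h after agonist. n = 3–5 per group, one-way ANOVA.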

With `Cc1cc(C(c2ccc(Cl)cc2)c2ccc(Cl)cc2)sc1C(=O)N[C@@H](CCCNC(=N)N)C(=O)O` the Ratio IC50 [1] was 100 and the Activity (Rattus norvegicus) was “Active”.

Reference: ChEMBL document CHEMBL4376878, “Potent Thiophene Antagonists of Human Complement C3a Receptor with Anti-Inflammatory Activity” (J Med Chem, 2020)
